Screens: PubChem, The Scripps Research Institute Molecular Screening Center
Compounds with a hit are over-represented: about 2.8% of the library has one in this group of screens.
PAFAH2 FP inh: PAFAH2 enzyme inhibitors, primary screen, biochemical, fluorescence polarization, human | Platelet-activating factor acetylhydrolase 2, cytoplasmic (Homo sapiens), Q99487 | recombinant PAFAH2, FP-rhodamine activity probe | inhibition, % at 3.39 µM | 340,000 tested, 0.99% active | AID 492956, 2010;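 active means inhibition above the mean over all tested compounds plus 3 SD, cut at about 30% in these data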;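 further: inhibitors block probe labeling of enzyme so polarization drops; 0% = enzyme with DMSO and 100% = wells lacking PAFAH2 protein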
PAFAH1B3 inh: PAFAH1B3 enzyme inhibitors, primary screen, biochemical, fluorescence polarization, human; recombinant PAFAH1B3, FP-rhodamine probe; inhibition, % at 3.39 µM; 340,000 tested, 0.28% active;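 active means inhibition above the screen-wide average of all tested compounds plus 3 SD, cut at about 25% in these data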;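 further: 0% = enzyme with DMSO only and 100% = wells lacking PAFAH1B3 protein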
Target sequence (Q15102 whole entry, looked up): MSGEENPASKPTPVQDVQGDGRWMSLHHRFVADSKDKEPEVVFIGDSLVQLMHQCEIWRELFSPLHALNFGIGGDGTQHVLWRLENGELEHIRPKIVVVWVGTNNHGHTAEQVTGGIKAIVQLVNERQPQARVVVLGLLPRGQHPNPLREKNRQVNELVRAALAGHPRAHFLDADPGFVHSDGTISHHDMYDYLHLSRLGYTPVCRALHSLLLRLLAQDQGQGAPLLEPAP
ABHD4 inh: ABHD4 inhibitors, primary screen, biochemical, fluorescence polarization, mouse. purified mABHD4, FP-Rh probe fluorescence polarization. inhibition, % at 8.92 µM. 370,000 tested, 0.54% active. (Lyso)-N-acylphosphatidylethanolamine lipase (Mus musculus), Q8VD66. AID 720543, 2013;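 active means inhibition exceeding the mean over every tested compound plus 3 SD, cut at about 30% in these data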;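 further: 0% = plate median of compound wells and 100% = S159A mutant with DMSO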
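Test system: mABHD4 protein | Buffer or medium: HEPES pH 7.0 buffer, 150 mM NaCl, 0.01% Pluronic F-127 | Probe or stimulus: FP-Rh fluorescent activity-based probe, added after compound pre-incubation | Timing: Pre-incubation 45 min, probe exposure 60 min, at 25 °C | Technique: Fluorescence polarization, excitation 525 nm, emission 598 nm, BODIPY TMR filters | Repeats: Single well per compound (singlicate)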
pPAFAH FP inh: pPAFAH enzyme inhibitors, primary screen, biochemical, fluorescence polarization, human | recombinant pPAFAH, FP-rhodamine probe fluorescence polarization | inhibition, % at 3.39 µM | 330,000 tested, 1.5% active;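 active means inhibition above the mean inhibition across the screen plus 3 SD, cut at about 25% in these data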;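 further: inhibitors block binding of the rhodamine activity-based probe so polarization drops; 0% = enzyme with DMSO and 100% = wells lacking pPAFAH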
Target sequence (Q13093 whole entry, looked up): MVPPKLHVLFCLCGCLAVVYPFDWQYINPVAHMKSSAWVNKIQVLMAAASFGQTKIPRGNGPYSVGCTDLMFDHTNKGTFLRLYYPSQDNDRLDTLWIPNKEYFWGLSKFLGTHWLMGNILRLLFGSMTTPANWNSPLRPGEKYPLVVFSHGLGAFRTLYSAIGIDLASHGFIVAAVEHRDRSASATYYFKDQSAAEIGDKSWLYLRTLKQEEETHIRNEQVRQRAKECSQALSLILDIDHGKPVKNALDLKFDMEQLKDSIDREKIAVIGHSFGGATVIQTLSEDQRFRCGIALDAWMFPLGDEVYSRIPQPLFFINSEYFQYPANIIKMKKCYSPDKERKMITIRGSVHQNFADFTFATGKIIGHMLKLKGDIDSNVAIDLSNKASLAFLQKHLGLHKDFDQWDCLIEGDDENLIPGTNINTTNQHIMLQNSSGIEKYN
PAFAH1B2 FP inh: PAFAH1B2 enzyme inhibitors, primary screen, biochemical, fluorescence polarization, human; Platelet-activating factor acetylhydrolase IB subunit alpha2 (Homo sapiens), P68402; recombinant PAFAH1B2, FP-rhodamine activity probe; inhibition, % at 3.39 µM; 340,000 tested, 1.2% active;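 active means inhibition above the mean of all tested compounds plus 3 SD, cut at about 24% in these data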;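 further: 0% = enzyme with DMSO and 100% = wells lacking PAFAH1B2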
HTRA1 inh: HTRA1 serine protease inhibitors, primary screen, biochemical, fluorescence polarization, HTS; Q92743; recombinant HTRA1, FP-rhodamine activity-based probe; inhibition, % at 5.96 µM; 340,000 tested, 0.5% active; AID 504803, 2011; in the data active means inhibition above about 36%;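 further: 0% = enzyme with DMSO and 100% = wells lacking enzyme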
pPAFAH FP conf: pPAFAH (PLA2G7) enzyme inhibitors, confirmation, biochemical, fluorescence polarization, human | shares compounds with pPAFAH FP inh | recombinant pPAFAH, FP-Rh probe fluorescence polarization | inhibition, % at 3.39 µM | 2,300 tested, 72% active | AID 463230, 2010;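 active means mean inhibition of the triplicate above the hit cutoff set for the earlier primary screen, cut at about 25% in these data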;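 further: 0% = enzyme with DMSO and 100% = wells lacking pPAFAH enzyme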
An asterisk follows results filed as active; x = not tested or not shown; ! = not active in a repeat.

SMILES	PAFAH2 FP inh	PAFAH1B3 inh	ABHD4 inh	pPAFAH FP inh	PAFAH1B2 FP inh	HTRA1 inh	others
Cc1cccc(NS(=O)(=O)c2ccc(C)c(C(=O)OCC(=O)Nc3cc(C)on3)c2)c1	-6	5	-8	68*	4	-71	pPAFAH FP conf=62*
O=C(Nc1ccc(Br)c2ccccc12)c1ccc2ccccc2c1O	48*	22	18	36*	18	19	pPAFAH FP conf=52*
Cc1ccc(NS(=O)(=O)c2cccc(C(=O)N/N=C/c3c(C)nn(-c4ccccc4)c3N3CCCC3)c2)c(C)c1	-1	8	10	58*	-8	-17	pPAFAH FP conf=35*
O=C1NC(=Nc2ccc3ccccc3c2)S/C1=C/c1ccco1	5	1	6	55*	13	-6	pPAFAH FP conf=22
O=[N+]([O-])c1cccnc1Oc1cc(Cl)c(Cl)cc1Cl	x	x	-7	x	x	-14
O=C1c2nc3cc(-c4ccco4)[nH]n3c(=O)c2CN1Cc1ccccc1	x	x	25	35*	x	x	pPAFAH FP conf=12
C=CCn1c(SCC(=O)c2ccc(-c3ccccc3)cc2)nnc1-c1ccc(OC)cc1	x	x	-13	x	x	x
CNC(=O)Nc1cccc(-c2ccnc(C)n2)c1	2	7	-6	0	7	6
CC1OC2(C)OC(=N)C1(C#N)C(C#N)(C#N)C2c1ccccc1 (stereo not drawn)	18	12	21	6	13	11
O=C(CN1C(=O)CSC1=O)NCc1ccccc1	-8	1	-1	78*	0	5	pPAFAH FP conf=-7
Cc1ccc(S(=O)(=O)N2CCC(C(=O)Nc3ccc(S(=O)(=O)N4CCCC4)cc3)CC2)cc1	-3	-3	-11	-11	8	-38
CCCCn1c(N)c(N(CCOC)C(=O)c2ccc(-c3cccc(C(F)(F)F)c3)o2)c(=O)[nH]c1=O	-10	1	-11	39*	2	-3	pPAFAH FP conf=17
COC(=O)[C@]12C[C@H](CC(=O)N3CCOCC3)C(=O)N(Cc3cccc4ccccc34)C1=C[C@H](C(C)(C)C)O[C@@H]2C	x	x	-5	x	x	x
Cc1[nH]c2ccccc2c1CC(=O)Nc1ccc(Nc2cccnc2)c(-c2ccc(F)c(F)c2)c1	x	x	27	x	x	x
NC(=NCCc1c[nH]c2ccccc12)NC(=O)OCc1ccccc1	x	x	9	x	x	x
O=C(Nc1c(-c2ccc(C(F)(F)F)cc2)nc2ncccn12)c1ccc(F)cc1	x	x	6	x	x	x
COc1ccc(-c2[nH]ncc2N=Nc2ccccc2)cc1	2	3	-18	49*	5	-32	pPAFAH FP conf=1
COc1ccc(-c2ccc3c(N)c(C(=O)c4ccc(OC)c(OC)c4)sc3n2)cc1	4	1	-2	5	0	-11
CCC(C)c1ccccc1NC(=O)COC(=O)c1ccc2[nH]c3c(c2c1)CCCC3 (stereo not drawn)	71*	8	-15	38*	6	-42	pPAFAH FP conf=29*
Cc1cc(C)nc(N2CCC(C(=O)N(C)CCc3ccccn3)CC2)n1	x	x	-7	x	x	x
Cc1ccc2c(c1)C1CS(=O)(=O)N(CC(C)C)CN1C2 (stereo not drawn)	x	x	0	x	x	x
COc1ccc(S(=O)(=O)Nc2ccc3c(c2)C(=O)N([C@H](C)CO)C[C@H](C)[C@@H](CN(C)S(=O)(=O)c2ccccc2)O3)cc1	-3	10	2	9	40*	-6
CCC[C@H]1[C@@H](NC(=O)c2cccc(N(C)C)c2)CC[C@@]23CCCN2C(=O)CCC[C@@H]13	x	x	4	x	x	x
Cc1ccc(C(=O)OCC(=O)NCCNC(=O)COC(=O)c2ccc(C)o2)o1	-1	8	0	-2	5	-1
Cc1cccc(NC(=O)CSc2ncnc3sc4c(c23)CCCC4)c1	x	x	-4	x	x	x
SMILES	PAFAH2 FP inh	PAFAH1B3 inh	ABHD4 inh	pPAFAH FP inh	PAFAH1B2 FP inh	HTRA1 inh	others
CC(NCc1ccco1)C(=O)N1CCCN(C)CC1 (stereo not drawn)	x	x	4	x	x	x
COc1ccc(OC)c(NC(=O)c2cc3c(Cl)nc4ccccc4c3s2)c1	-5	1	4	7	3	0
Cc1ccccc1CSCCNC(=O)CCSc1ccccc1	1	2	-7	4	18	-19
CCN(CC(=O)Nc1c(F)cccc1F)C(=O)/C=C/c1ccc2ccccc2n1	15	6	-4	40*	-1	2	pPAFAH FP conf=25*
COc1ccccc1Oc1c(C)oc2c(CN3CCN(CCO)CC3)c(O)ccc2c1=O	x	x	-1	41*	x	x	pPAFAH FP conf=4
CCC(C)Sc1nc2c(c(=O)[nH]1)C(c1cccs1)C1=C(CCCC1=O)N2 (stereo not drawn)	8	8	2	38*	10	-3	pPAFAH FP conf=20
O=C(O)CCCCCN1C(=O)/C(=C\c2ccc(-c3ccc(Cl)cc3)o2)SC1=S	3	4	1	1	-2	2
Nc1ccc2c(c1)C/C(=C/c1ccco1)C2=O	9	7	17	84*	-8	7	pPAFAH FP conf=6
O=C(OC12CCCN(C1)/C(=C/c1ccncc1)C2)c1ccccc1 (stereo not drawn)	x	x	2	x	x	x
O=C1CCCC(=NNC(=O)c2cc3ccccc3cc2O)C1	22	3	x	21	7	25
O=C(O)c1cc(-c2ccco2)nc2ccc(Br)cc12	45*!	22	14	63*!	14	0	pPAFAH FP conf=7
CC(C)=CCc1c(O)c(CC=C(C)C)c2c(c1O)-c1cc(O)c(O)cc1CC2	x	x	x	76*	x	x	pPAFAH FP conf=56*
COc1ccc(C(=O)C2(C(=O)Nc3cc(C)cc(C)c3)CC(c3ccccn3)=NO2)cc1 (stereo not drawn)	x	x	-16	x	x	x
Cc1ccc(C)n1/N=C1/NC(=O)CS1	39*	21	15	39*	2	15	pPAFAH FP conf=18
O=C1C(=O)c2ccc(-c3ccccc3)cc2-c2ccccc21	51*	58*	6	19	9	-7
O=C(NCc1ccc(F)cc1)c1c2c(nc3ccccc13)CCC2	5	2	14	36*	5	3	pPAFAH FP conf=25*
Cc1cc(Br)c(S(=O)(=O)NCc2cccnc2)cc1C	-12	13	-1	49*	8	-3	pPAFAH FP conf=5
CC(C)NC(=S)N/N=C1\CCCCC1C1CCCCC1 (stereo not drawn)	5	7	7	8	29*	-1
Cc1c(NC(=O)COC(=O)C23CC4CC(CC(O)(C4)C2)C3)c(=O)n(-c2ccccc2)n1C	7	0	-1	2	0	4
O=C(O)c1ccccc1OCc1ccccc1Br	0	2	4	2	8	2
O=S(=O)(NCC(Nc1ccccc1)c1ccccc1)c1ccc(Cl)cc1 (stereo not drawn)	13	0	-18	10	17	-45
